Eight compounds from ChEMBL document CHEMBL1649368, “Novel isatinyl thiosemicarbazones derivatives as potential molecule to combat HIV-TB co-infection” (Eur J Med Chem, 2011) can be followed below.

In brackets after ≈: the same amount, converted by molar mass.

In data set [1] the test system is Human immunodeficiency virus 1. In words: Antiviral activity against HIV1 3B infected in human MT4 cells assessed as protection against virus-induced cytopathogenicity after 5 days by microtiter plate analysis. Particulars: Human immunodeficiency virus 1, 3B, MT4, 120 h. It counts as functional, organism-based. In short, it runs like this:
(§1)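 MT-4 cells were grown in RPMI-1640 DM with 10% heat-inactivated calf serum and gentamicin. HIV-1 IIIB (100 CCID50) or mock infection was run in parallel with compounds in triplicate, at 37 °C and 5% CO2 for 5 days. Viability was read by MTT spectrophotometry. EC50 was the 50% reduction in virus cytopathic effect; CC50 was the 50% loss of mock-infected cell viability.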
In general terms: Protection from cytopathic effect is a common read-out in antiviral testing.

Data set [2] has as its system Mycobacterium tuberculosis. In words: Antimycobacterial activity against Mycobacterium tuberculosis H37Ra assessed as inhibition of bacterial growth in dormant phase. It counts as functional. In short, it runs like this:
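MTB grown in 7H9 with glycerol, OADC and Tween 80 at 37 °C with rolling to OD600 ~0.6, then washed and held in PBS 6 weeks at 37 °C. Starved cells (~1×10^7 in 1 mL PBS) were exposed to compounds in DMSO at various concentrations for 7 days with shaking. After washing, dilutions were plated on antibiotic-free 7H11 and counted after 4 weeks. MIC was complete growth inhibition, in triplicate.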

Data set [3] concerns the target T1, Isocitrate lyase (Mycobacterium tuberculosis) (UniProt P9WKK7).
T1 sequence (whole entry): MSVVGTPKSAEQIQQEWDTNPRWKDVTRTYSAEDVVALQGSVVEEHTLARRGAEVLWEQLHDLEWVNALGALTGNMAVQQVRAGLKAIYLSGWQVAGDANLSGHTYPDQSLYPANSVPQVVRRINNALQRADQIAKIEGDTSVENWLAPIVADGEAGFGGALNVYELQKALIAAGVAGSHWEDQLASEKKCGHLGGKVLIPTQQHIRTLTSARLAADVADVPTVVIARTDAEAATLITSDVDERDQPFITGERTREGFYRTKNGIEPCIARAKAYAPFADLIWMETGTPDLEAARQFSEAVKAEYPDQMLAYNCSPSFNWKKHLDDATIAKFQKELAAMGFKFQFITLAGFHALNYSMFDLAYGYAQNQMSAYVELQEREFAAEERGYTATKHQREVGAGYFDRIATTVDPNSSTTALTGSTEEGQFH
In words: Inhibition of Mycobacterium tuberculosis isocitrate lyase […]. In short, it runs like this: (§2)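 Isocitrate lyase activity was measured at 37 °C as glyoxylate-phenylhydrazone formation from isocitrate with phenylhydrazine, MgCl2 and 2-mercaptoethanol in potassium phosphate buffer. After 10 min the mixture was diluted and absorbance read at 324 nm. Test compounds were added from a 10 mM solution; the 3-nitropropionic acid reference came from a 100 mM solution. % inhibition = (control − test)/control × 100.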

In data set [4] the test system is Mycobacterium tuberculosis. In words: Antimycobacterial activity against Mycobacterium tuberculosis H37Ra by agar dilution method. It counts as functional. In short, it runs like this: (§3)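 Log-phase MTB was tested by agar dilution on Middlebrook 7H11 with OADC, following NCCLS guidance. MIC was the lowest concentration giving complete growth inhibition, determined in triplicate.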
On the technique in general: Agar dilution tests growth on a series of plates holding different concentrations.

Data set [5] addresses Human immunodeficiency virus type 1 reverse transcriptase (Human immunodeficiency virus 1, UniProt Q72547). In words: Inhibition of HIV1 reverse transcriptase. In short, it runs like this: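 The radiometric reaction used wild-type RT in 50 mM Tris-HCl pH 7.8 with DTT, glutathione, EDTA, KCl, MgCl2, BSA, Triton X-100, poly(rC)·oligo(dG) template/primer and [3H]dGTP. It ran 15 min at 37 °C, was stopped with carrier DNA, pyrophosphate and TCA, and held on ice 30 min.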

For data set [6], the system named is Mycobacterium tuberculosis. In words: Antimycobacterial activity against Mycobacterium tuberculosis H37Ra assessed as inhibition of bacterial growth in log phase by agar dilution method. It counts as functional. In short, it runs like this: as §3
Data set [7] is described as follows: Cytotoxicity against human MT4 cells after 5 days by spectrophotometry. It counts as cell-based. In short, it runs like this:
as §1

In data set [8] the target is T1, Isocitrate lyase (Mycobacterium tuberculosis). In words: Inhibition of Mycobacterium tuberculosis isocitrate lyase at 100 mM. A digest of the protocol:
as §2

For the compound `CONC(=S)N/N=C1\C(=O)N(CN2CCN(c3ccc(Cl)cc3)CC2)c2ccc(Cl)cc21`, the concentration for a half-maximal effect (EC50) in data set [1] came to 2.43 µM. Also, the MIC is 27.3 µM (≈ 13.5 µg/mL) in data set [2], 6.34 µM (≈ 3.13 µg/mL) in data set [4] and 6.82 µM (≈ 3.37 µg/mL) in data set [6]. In data set [3], this compound had an inhibition of 6.38%. Further, in data set [5], the 50% inhibitory concentration (IC50) was 0.25 µM. For the same compound, the CC50 at 120 h in data set [7] worked out at 229 µM.

On to `O=C(O)CC[N+](=O)[O-]`, for which, in data set [8], the inhibition amounted to 66%.

For `CONC(=S)N/N=C1\C(=O)N(CN2CCN(c3ccc(OC)cc3)CC2)c2ccc(C)cc21`, the EC50 in data set [1] was determined as 9.82 µM. Besides, the MIC came out at 9.74 µM (≈ 4.56 µg/mL) in data set [2], 6.68 µM (≈ 3.13 µg/mL) in data set [4] and 0.16 µM (≈ 0.075 µg/mL) in data set [6]. The inhibition in data set [3] worked out at 23.3%. In data set [7], this compound showed a CC50 at 120 h of 324 µM.

For `CONC(=S)N/N=C1\C(=O)N(CN2CCOCC2)c2ccc(F)cc21`, in data set [1], the 50% effective concentration (EC50) came out at 28.9 µM. For the same compound, the MIC in data set [2] amounted to 13.5 µM (≈ 4.95 µg/mL); in data set [4], 4.25 µM (≈ 1.56 µg/mL); in data set [6], 3.37 µM (≈ 1.24 µg/mL). In data set [3], this compound had an inhibition of 15.9%. The same compound yielded a CC50 at 120 h in data set [7] of 274 µM.

Turning to `Cc1ccc2c(c1)/C(=N/NC(=S)NO)C(=O)N2CN1CCN(c2ccc(Cl)cc2)CC1`, the EC50 in data set [1] is 6.1 µM. In addition, the inhibition in data set [3] was 11%. This compound gave a minimal inhibitory concentration (MIC) in data set [4] of 6.82 µM (≈ 3.13 µg/mL). Half-maximal inhibition in data set [5] (IC50) was put at 23.4 µM. This compound also returned a cytotoxic concentration (CC50) at 120 h in data set [7] of 335 µM.

In the case of `CONC(=S)N/N=C1\C(=O)N(CN2CCN(c3ccc(Cl)cc3)CC2)c2ccc(F)cc21`, in data set [1], the EC50 came out at 3.77 µM. Moreover, the minimum inhibitory concentration (MIC) in data set [2] is 42.1 µM (≈ 20.1 µg/mL); in data set [4] it was 3.27 µM (≈ 1.56 µg/mL); in data set [6], 0.67 µM (≈ 0.32 µg/mL). Also, the inhibition in data set [3] worked out at 28.4%. The compound also showed a 50% inhibitory concentration (IC50) in data set [5] of 16.7 µM. In addition, in data set [7], the midpoint of cytotoxicity, the CC50 at 120 h, lay at 347 µM.

For `CONC(=S)N/N=C1\C(=O)N(CN2CCN(c3ccc(Cl)cc3)CC2)c2ccc(C)cc21`, the EC50 in data set [1] stood at 1.69 µM. Moreover, the minimal inhibitory concentration (MIC) in data set [2] is 20.4 µM (≈ 9.64 µg/mL); in data set [4], 3.3 µM (≈ 1.56 µg/mL); in data set [6], 0.65 µM (≈ 0.307 µg/mL). The compound also had an inhibition in data set [3] of 9.49%. In data set [5], this compound had a half-maximal inhibitory concentration (IC50) of 11.5 µM. The CC50 at 120 h in data set [7] amounted to 300 µM.

Turning to `CCN(CC)CN1C(=O)/C(=N\NC(=S)NOC)c2cc(C)ccc21`, the EC50 in data set [1] came out at 53.3 µM. Besides, in data set [3], the inhibition came out at 18.9%. 8.96 µM (≈ 3.13 µg/mL) was the least that counted as inhibitory in data set [4] (MIC). Also, in data set [7], the midpoint of cytotoxicity, the CC50 at 120 h, lay at 573 µM.

What is called EC50 is the midpoint of the concentration-response curve. The term MIC denotes the smallest concentration in the dilution series that meets the test's criterion for growth inhibition. Broadly, the inhibition is how much of the control response was suppressed. As usually defined, the IC50 is the concentration that inhibits the measured activity by half. A lower IC50 goes with greater potency. What is called CC50 is the concentration giving 50% cytotoxicity. Read a high CC50 as better tolerance by the cells.
